Measured values: ChEMBL document CHEMBL1121848, “Inactivation of trypsin-like proteases by depsipeptides of p-guanidinobenzoic acid” (J Med Chem, 1981)

How the values were obtained:
[1] = Second order rate constant was determined in the inactivation of trypsin
Procedure, shortened: (§1)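 Trypsin or human plasma kallikrein (10^-6 to 10^-9 M final) was inactivated at 25 °C by ester in water (10^-3 to 10^-6 M final) in 50 mM Pipes, pH 7.0, with 200 mM NaCl. Activity decayed first-order. Individual constants k_2 (min⁻¹) and K_m (M) were resolved for each enzyme.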

[2] = target: Urokinase-type plasminogen activator (Homo sapiens) (UniProt P00749); experiment: Compound was evaluated for the reactivity in the inactivation of trypsin like Urokinase-type plasminogen activator
Procedure, shortened: (§2)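 Each enzyme (10^-6 to 10^-9 M final) was incubated at 25 °C with inhibitor dissolved in water (10^-3 to 10^-6 M final) in 50 mM Pipes, pH 7.0, with 200 mM NaCl. Loss of activity was treated as first-order to give k_app. Reactivity was k_app divided by inhibitor concentration.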

[3] = Compound was evaluated for the reactivity in the inactivation of trypsin like enzyme; procedure, shortened: as §2
[4] = target: Acrosin (Sus scrofa) (UniProt P08001); experiment: Compound was evaluated for the reactivity in the inactivation of trypsin like boar acrosin
Chain of Acrosin (Sus scrofa) (P08001 whole entry, looked up): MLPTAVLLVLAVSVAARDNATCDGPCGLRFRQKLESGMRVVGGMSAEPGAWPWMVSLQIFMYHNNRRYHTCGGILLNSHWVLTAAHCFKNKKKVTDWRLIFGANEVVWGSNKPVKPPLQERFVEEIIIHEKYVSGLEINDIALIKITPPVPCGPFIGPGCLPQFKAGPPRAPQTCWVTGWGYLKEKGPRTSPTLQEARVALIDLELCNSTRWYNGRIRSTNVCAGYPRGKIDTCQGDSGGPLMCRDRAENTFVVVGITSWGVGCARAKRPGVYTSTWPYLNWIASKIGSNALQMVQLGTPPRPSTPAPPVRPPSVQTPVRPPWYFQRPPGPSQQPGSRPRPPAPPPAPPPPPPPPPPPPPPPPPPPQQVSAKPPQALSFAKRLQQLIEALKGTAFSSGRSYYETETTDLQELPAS

[5] = target: Plasma kallikrein (Homo sapiens) (UniProt P03952); experiment: Compound was evaluated for the reactivity in the inactivation of trypsin like enzyme Human plasma Kallikrein
Chain of Plasma kallikrein (Homo sapiens) (P03952 whole entry, looked up): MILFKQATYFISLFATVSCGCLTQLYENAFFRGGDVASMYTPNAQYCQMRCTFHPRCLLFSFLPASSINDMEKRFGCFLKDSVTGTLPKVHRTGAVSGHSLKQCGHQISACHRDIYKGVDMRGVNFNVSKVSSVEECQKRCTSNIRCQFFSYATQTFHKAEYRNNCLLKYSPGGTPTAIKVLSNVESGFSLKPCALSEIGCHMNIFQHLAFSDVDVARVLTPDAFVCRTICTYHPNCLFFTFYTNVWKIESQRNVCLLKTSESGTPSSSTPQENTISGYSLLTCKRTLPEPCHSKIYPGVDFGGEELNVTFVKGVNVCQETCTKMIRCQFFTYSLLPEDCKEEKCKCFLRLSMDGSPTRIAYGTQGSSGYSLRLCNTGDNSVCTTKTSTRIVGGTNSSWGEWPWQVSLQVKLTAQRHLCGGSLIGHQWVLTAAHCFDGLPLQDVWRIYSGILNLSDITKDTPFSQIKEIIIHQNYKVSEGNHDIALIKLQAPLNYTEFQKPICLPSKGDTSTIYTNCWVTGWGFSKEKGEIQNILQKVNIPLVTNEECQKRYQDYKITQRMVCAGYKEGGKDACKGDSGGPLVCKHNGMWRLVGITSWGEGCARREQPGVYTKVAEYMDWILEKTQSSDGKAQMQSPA

[6] = Second order rate constant was determined in the inactivation of HPK; procedure, shortened: as §1
[7] = system: Plasminogen; experiment: Compound was evaluated for the reactivity in the inactivation of trypsin like enzyme plasmin; procedure, shortened: as §2

SMILES	k2 [1] [min⁻¹]	Reactivity [2]	Reactivity [3]	Reactivity [4]	Reactivity [5]	k2 [6] [min⁻¹]	Reactivity [7]
CC(=O)O.CCOC(=O)c1ccc(NC(=N)N)cc1	1.89	11	259	200000	26	–	–
CC(=O)O.N=C(N)Nc1ccc(C(=O)OCC(=O)N[C@@H](Cc2ccccc2)C(=O)N2CCC[C@H]2C(N)=O)cc1	1.27	–	32000	–	2600	0.83	–
CC(=O)O.C[C@H](NC(=O)COC(=O)c1ccc(NC(=N)N)cc1)C(=O)N[C@@H](Cc1ccccc1)C(N)=O	0.748	–	13400	–	1400	0.84	–
CC(=O)O.CC(C)C(NC(=O)COC(=O)c1ccc(NC(=N)N)cc1)C(N)=O (centres undefined)	0.74	5	11200	114000	2000	0.87	441
CC(=O)O.N=C(N)Nc1ccc(C(=O)OCC(N)=O)cc1	0.523	300	17000	117000	2800	1.25	644
CC(=O)O.CC(OC(=O)c1ccc(NC(=N)N)cc1)C(=O)NC(Cc1ccccc1)C(N)=O (centres undefined)	3.7	32	14200	–	3000	0.1	743
CC(=O)O.N=C(N)Nc1ccc(C(=O)OCC(=O)NC(Cc2ccccc2)C(N)=O)cc1 (centres undefined)	3.24	21	46000	207000	8600	0.74	753
CC(=O)O.N=C(N)Nc1ccc(C(=O)OCC(=O)NCC(=O)NCC(N)=O)cc1	0.832	–	10200	–	2000	0.344	–
